The values that follow come from PubChem BioAssay.

The source made the active and inactive calls. Unless noted, the rule behind the calls is not given here.

Test [1] concerns the target Pantothenate synthetase (Mycobacterium tuberculosis (strain ATCC 25618 / H37Rv)) (UniProt P9WIL5). Briefly: Recombinant Mtb pantothenate synthetase (PanC) inhibitors, coupled enzyme, confirmatory (AID 375).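 For inhibition: 0% = full reaction with vehicle and 100% = no enzyme background.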 The note with it: coupled enzyme assay; at 10 µM, stronger effect = higher value.
Assay in test [2]: as above
The note with it: coupled enzyme assay; measured here: coupling enzymes IC50 repeat trials unless noted.

Test [3] can be described thus: SK-BR-3 cell growth inhibitors, pilot screen, 24 h, human (AID 572;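 active = viability at or below 10% of carrier control in both of two separate runs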;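 note: compound exposure lasted between 18 and 24 h rather than exactly 24 h; 100% = carrier-treated control wells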). The note with it: SK-BR-3 viability, CellTiter-Glo luminescence, at 10 µM, stronger effect = lower value. On the technique in general: In ATP-based viability assays light output follows the ATP content of the culture.
Test [4] in a line: HUVEC growth inhibition – cell-based, human, primary screen (AID 575;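 active = viability at or below 30% in both replicate assays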;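 note: 100% = median of untreated cell wells with 0.1% DMSO on each plate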). The note with it: HUVEC proliferation, CellTiter-Glo luminescence, 72 h; at 10 µM; stronger effect = lower value. The essentials: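 Assay system: primary human umbilical vein endothelial cells / Buffer or medium: endothelial basal medium with 2% FBS plus growth supplements / Compound dosing: one dose, 10 µM final, 0.1% DMSO / Timing: 72 h treatment at 37 °C / Signal: CTG luminescence / Benchmarks: 32 DMSO-only cell-control wells (high), 32 MePR drug-control wells (low) per plate / Plate: collagen-coated 384-well format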

The nature of test [5]: reversal of MRP1-mediated doxorubicin resistance, pilot screen, H69AR cells, doxorubicin co-treatment (AID 601;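 active = viability loss from added drug above about 55%, and viability with drug at most 40%, in both replicates, limit read from the data, passing the limit was not always enough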). The note with it: CellTiter-Glo, 72 h, at 10 µM.
Test [6] is described as follows: 384-well plate pilot, post-Golgi transport modulator project, inhibition of yeast transport mutant growth (AID 636; in the data active = inhibition above about 31%). Conditions: absorbance 615 nm, about 18 h, stronger effect = higher value.
Test [7] is described as follows: growth suppression of yeast trafficking mutant, preliminary HTS, modulators of trafficking downstream of Golgi apparatus project, 1536-format plate, OD 615 nm (AID 637; in the data active = inhibition above about 30%). Conditions: yeast transport mutant growth, absorbance 615 nm, 18 h; stronger effect = higher value.

Sequence of Pantothenate synthetase (Mycobacterium tuberculosis (strain ATCC 25618 / H37Rv)) (P9WIL5 whole entry, looked up): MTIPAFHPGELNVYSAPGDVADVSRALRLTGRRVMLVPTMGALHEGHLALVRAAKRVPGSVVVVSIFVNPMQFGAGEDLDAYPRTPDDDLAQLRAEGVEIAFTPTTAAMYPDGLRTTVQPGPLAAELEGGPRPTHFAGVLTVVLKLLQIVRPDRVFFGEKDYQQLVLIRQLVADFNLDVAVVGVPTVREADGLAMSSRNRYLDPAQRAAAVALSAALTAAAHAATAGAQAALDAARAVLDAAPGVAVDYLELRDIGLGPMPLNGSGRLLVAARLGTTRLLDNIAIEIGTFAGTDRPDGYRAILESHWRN

For the molecule `CCn1c(SCC(N)=O)nc2c1c(=O)n(C)c(=O)n2C`, the inhibition in test [1] is 0% (inactive). As for `CCOCC(=O)Nc1nc2ccc(OC)cc2s1`, the inhibition in test [1] is 0% (inactive). The same measure, in the same setting: with `COc1ccc(C(=O)NCc2ccccc2OC)cc1` the figure was 0% (inactive). In the case of `CCN1CCN(C(=O)c2ccc3c(=O)n(C4CCCC4)c(=S)[nH]c3c2)CC1`, the inhibition in test [1] was 0% (inactive).

As for `Cc1c(Cl)cnc(NC(=O)COC(=O)C(NC(=O)c2ccco2)C(C)C)c1Cl` (stereo not drawn), the inhibition in test [1] is 8% (inactive). Same read-out and setting: as for `COc1cccc(OC)c1C(=O)Nc1ccccc1N1CCCC1`, the figure is 2% (inactive). Turning to `Cc1ccc(Cn2ccc(NC(=O)c3cc(-c4ccc(Cl)cc4)on3)n2)cc1`, in test [2], the half-maximal inhibitory concentration (IC50) is above 100 µM. For the same molecule, the outcome in test [1] was inactive. As for `Cc1ccc(Cn2ccc(NC(=O)c3cc(-c4ccc(F)cc4)on3)n2)cc1`, the IC50 in test [2] was above 100 µM. For the same molecule, the outcome in test [1] was inactive. Taken in the same sequence, the figures for `COc1ccc(OC)c(-c2cc(C(=O)Nc3cc(C)n(Cc4ccc(Cl)cc4)n3)no2)c1` were above 100 µM and “inactive”. Regarding `N=c1c(C(=O)NCc2ccc(F)cc2)cc2c(=O)n3ccccc3nc2n1CCCN1CCOCC1`, the inhibition in test [1] is 0% (inactive). With `Cc1ccccc1Cn1nc(C)c(NC(=O)c2noc3c2CC(C(C)(C)C)CC3)c1C` (stereo not drawn), the IC50 in test [2] was above 100 µM. The result in test [1] was inactive. As for `Oc1c(C(c2ccccc2)N2CCc3ccccc3C2)sc2ncnn12` (stereo not drawn), the inhibition in test [1] is 0% (inactive). `Cc1ccc(Cn2ccc(NC(=O)c3cc(-c4cccc(Cl)c4)on3)n2)cc1`: in test [2], the concentration for half-maximal inhibition (IC50) is above 100 µM. Also, the result in test [1] was inactive.

As to `O=C(CSc1nnc2c3cc(F)ccc3nc(-c3ccccc3)n12)N1CCOCC1`, the inhibition in test [1] was 0% (inactive). For the molecule `Cc1ccc(Cn2ccc(NC(=O)c3noc4c3CCCCC4)n2)cc1`, the IC50 in test [2] was above 100 µM. The result in test [1] was inactive. Turning to `CCn1c(SCC(=O)Nc2ccccc2F)nc2c(c1=O)SC(C)C2` (stereo not drawn), the inhibition in test [1] was 0% (inactive).

On to `Cc1ccc(Cn2ccc(NC(=O)c3cc(-c4ccco4)on3)n2)cc1`, for which the half-maximal inhibitory concentration (IC50) in test [2] was above 100 µM. In test [1], the result was inactive. Taken in the same sequence, the figures for `Cc1cc(NC(=O)c2noc3c2CCCC3)nn1Cc1ccc(Cl)cc1` were above 100 µM and “inactive”. As for `COc1ccc2c(c1)CCc1c(C(=O)Nc3ccn(Cc4ccc(C)cc4)n3)noc1-2`, the IC50 in test [2] is above 100 µM. Further, the result in test [1] was inactive. For the molecule `c1ccc2oc(SCc3cn4ccccc4n3)nc2c1`, the inhibition in test [1] is 0% (inactive). For the molecule `Cc1ccc(Cn2ccc(NC(=O)c3cc(-c4cccs4)on3)n2)cc1`, in test [2], the half-maximal inhibitory concentration (IC50) was above 100 µM. Further, the inhibition in test [1] is 3% (inactive).

Take `Cc1cc(C(=O)Nc2cc(C)n(Cc3ccc(Cl)cc3)n2)no1`: the 50% inhibitory concentration (IC50) in test [2] is above 100 µM. In addition, the inhibition in test [1] is 3% (inactive). Taken in the same sequence, the figures for `Cc1ccc(Cn2ccc(NC(=O)c3noc4c3CCCC4)n2)cc1` were above 100 µM and 0% (inactive). Regarding `C=CCNc1nc2c(c(=O)n(C)c(=O)n2C)n1CCCCCC`, the inhibition in test [1] is 0% (inactive).

Consider `Cc1cc(NC(=O)c2noc3c2CCCCC3)nn1Cc1ccc(Cl)cc1`, for which the half-maximal inhibitory concentration (IC50) in test [2] is above 100 µM. The outcome in test [1] was inactive. Take `Cc1cc(-c2ccccc2)nnc1NCCN1CCOCC1`: in test [1], the inhibition is 0% (inactive). On to `COc1ccc(-c2cc(C(=O)Nc3cc(C)n(Cc4ccc(Cl)cc4)n3)no2)cc1OC`, for which, in test [2], the IC50 is above 100 µM. In test [1], the result was inactive. The matching figures for `Cc1cc(NC(=O)c2cc(-c3ccco3)on2)nn1Cc1ccc(Cl)cc1`: above 100 µM and “inactive”. With `COc1cccc(-c2cc(C(=O)Nc3cc(C)n(Cc4ccc(Cl)cc4)n3)no2)c1`, the concentration for half-maximal inhibition (IC50) in test [2] was above 100 µM. Further, the inhibition in test [1] is 0% (inactive). As for `CCCN1CCN(CCCNC(=O)C2CCCN(c3nc4ccc(OCC)cc4s3)C2)CC1` (stereo not drawn), the inhibition in test [1] was 1% (inactive). `Cc1cc(NC(=O)c2cc(-c3cccs3)on2)nn1Cc1ccc(Cl)cc1`: the concentration for half-maximal inhibition (IC50) in test [2] was above 100 µM. Also, the result in test [1] was inactive.

Take `COc1ccc(-n2c(=O)cc(N3CCN(Cc4ccccc4)CC3)[nH]c2=O)cc1`: in test [1], the inhibition is 0% (inactive). As for `COc1ccccc1-c1cc(C(=O)Nc2cc(C)n(Cc3ccc(Cl)cc3)n2)no1`, the 50% inhibitory concentration (IC50) in test [2] is above 100 µM. Further, the outcome in test [1] was inactive. Taken in the same sequence, the figures for `Cc1ccc(Cn2ccc(NC(=O)c3cc(-c4ccc(Br)cc4)on3)n2)cc1` were above 100 µM and “inactive”. Turning to `O=c1c2ccccc2[se]n1-c1ccccc1`, the concentration for half-maximal inhibition (IC50) in test [2] was 0.485 µM [measured here: coupling enzymes counter-screen IC50]. Moreover, the viability is 67% (inactive) in test [3]; 42.1% (inactive) in test [4]; 1.34% in test [5] (H69AR cells + 2 uM doxorubicin, measured here: viability with 2 uM doxorubicin, stronger effect = lower value); 3.73% in test [5] (H69AR cells, compound alone cytotoxicity). Also, in test [5] (H69AR cells + 2 uM doxorubicin, stronger effect = higher value), the differential viability (reversal) was 2.39% (inactive). Moreover, the inhibition in test [6] is 0.65% (inactive); in test [7] it was -0.5% (inactive). For the molecule `Cc1ccc(Cn2ccc(NC(=O)c3cc(-c4ccccc4)on3)n2)cc1`, the IC50 in test [2] is above 100 µM. Besides, the result in test [1] was inactive. Take `O=C(Nc1nc(-c2ccccc2)cs1)C1CCCCN1S(=O)(=O)c1ccccc1` (stereo not drawn): in test [1], the inhibition is 1% (inactive).

For the molecule `O=C(NC1CCCC1)c1ccc(S(=O)(=O)N2CCCC2)cc1`, in test [1], the inhibition is 0% (inactive). The same measure, in the same setting: with `COCCN(Cc1cc2cc3c(cc2n2nnnc12)OCO3)C(=O)c1ccccc1F` the figure was 2% (inactive). Same read-out and setting: with `O=C(CSc1nc2ccccc2[nH]1)N1CCCCC1` the figure was 0% (inactive); with `O=C(CSc1ncc(-c2ccc(F)cc2)[nH]1)N1CCCCC1`, 0% (inactive); with `CCn1c(=O)cc(SCC(=O)Nc2cccnc2)c2ccccc21`, 0% (inactive). On the same count and under the same terms, with `Cc1nnc(SCC(=O)N2c3ccccc3CC2C)s1` (stereo not drawn) the figure was 0% (inactive); with `CCc1cc2c(=O)c(-c3nc4ccccc4[nH]3)coc2cc1OC(=O)N1CCOCC1`, 7% (inactive). In the case of `CCSc1nnc(NC(=O)CCNS(=O)(=O)c2cc(Br)cnc2N)s1`, in test [1], the inhibition is 3% (inactive). Same read-out and setting: with `CCOc1ccc(C(C)=O)cc1COc1ccc(-n2cnnn2)cc1` the figure was 13% (inactive). Same read-out and setting: with `CCSc1oc(-c2cccs2)nc1S(=O)(=O)c1ccccc1` the figure was 4% (inactive). For the molecule `CCOC(=O)c1sc2nc(C)cc(C)c2c1N`, in test [1], the inhibition is 0% (inactive). Still for that read-out and setting: as for `[O-][n+]1onc2c1CCc1nnc(-c3ccccc3)cc1-2`, the figure is 0% (inactive); as for `Cc1nc2ccccc2c2oc(C(=O)N3CCC(N4CCCCC4)CC3)cc12`, 0% (inactive). The same measure, in the same setting: as for `Cc1ccc(NC(=O)CSc2nnc(-c3ccccn3)n2C)cc1`, the figure is 1% (inactive). Same read-out and setting: with `CC1Cn2c(nnc2-c2ccc(F)cc2)S1` (stereo not drawn) the figure was 6% (inactive); with `CCn1c(=O)cc(SCC(=O)N2CCOCC2)c2ccccc21`, 11% (inactive); with `O=C(Nc1ccc2oc(-c3ccncc3)nc2c1)c1cccs1`, 0% (inactive). Turning to `O=C(COc1ccc(S(=O)(=O)NC2CCCCC2)cc1)NCc1ccccn1`, the inhibition in test [1] was 0% (inactive). Same read-out and setting: as for `COc1ccc(S(=O)(=O)n2ccnc2)c2cccnc12`, the figure is 4% (inactive); as for `CC(=O)N1CCc2cc(S(=O)(=O)CCC(=O)N3CCN(c4ccccn4)CC3)ccc21`, 11% (inactive). For `Cc1c(C#N)c2ncnc(-c3ccccc3)c2n1-c1ccccc1`, the inhibition in test [1] was 0% (inactive). The same measure, in the same setting: as for `COCc1[nH]nc2c1C(C1C=CCCC1)C(C#N)=C(N)O2` (stereo not drawn), the figure is 0% (inactive); as for `Cc1ccc(-n2ncc3c(Nc4c(C)n(C)n(-c5ccccc5)c4=O)ncnc32)c(C)c1`, 10% (inactive); as for `CCOC(=O)C1CCN(C(=O)CN(Cc2ccccc2)S(C)(=O)=O)CC1`, 1% (inactive). On the same count and under the same terms, with `COc1ccccc1NC(=O)N(Cc1ccco1)Cc1cc2c(C)ccc(C)c2[nH]c1=O` the figure was 0% (inactive); with `Cc1c(C(=O)Nc2ccncc2)oc2c1C(=O)CC(C)(C)C2`, 5% (inactive).

As for `COc1ccc(CCNC(=O)CN(c2ccccc2OC)S(C)(=O)=O)cc1`, the inhibition in test [1] is 0% (inactive).

`CCN1CCN(S(=O)(=O)Cc2ccccc2)CC1`: the inhibition in test [1] is 0% (inactive). Same read-out and setting: with `O=C1CC(c2ccccc2)n2nc(NC(=O)c3ccccn3)nc2N1` (stereo not drawn) the figure was 0% (inactive). On to `CCOc1cccc(Oc2ccc(C(F)(F)F)cn2)c1`, for which the inhibition in test [1] is 0% (inactive). Turning to `O=C(O)C1CCCCC1C(=O)Nc1ccccn1` (stereo not drawn), the inhibition in test [1] was 0% (inactive).

As to `CN(C)CCOc1ccccc1Cc1ccccc1`, the inhibition in test [1] was 0% (inactive).

For `CCCCC(=O)NCCc1cc2c(C)ccc(C)c2[nH]c1=O`, the inhibition in test [1] is 0% (inactive). The same measure, in the same setting: with `NC(=O)C(Cc1ccccc1)NS(=O)(=O)c1ccc(N2CCCC2=O)cc1` (stereo not drawn) the figure was 0% (inactive). Still for that read-out and setting: with `Cc1csc(NC(=O)C(Cc2ccccc2)n2cccc2)n1` (stereo not drawn) the figure was 5% (inactive); with `CC(=Nc1ccc(C)c(C)c1)C1=C(O)CCC1=O`, 3% (inactive). The same measure, in the same setting: as for `c1ccc(N=P(c2nc3ccccc3o2)(N2CCOCC2)N2CCOCC2)cc1`, the figure is 0% (inactive); as for `O=C1C2ON(c3ccccc3)C(c3cccnc3)C2C(=O)N1c1ccccc1` (stereo not drawn), 4% (inactive); as for `c1cnc(NCCNc2ncccn2)nc1`, 0% (inactive). For `COc1ccccc1NC(=O)c1oc2ccccc2c1NC(=O)c1cc(OC)c(OC)c(OC)c1`, in test [1], the inhibition is 0% (inactive). The same measure, in the same setting: with `CCOC(=O)Cc1nnc2c(Nc3ccc(C)cc3)nc3nonc3n12` the figure was 1% (inactive). On the same count and under the same terms, as for `O=C1c2ccccc2C(O)(Cc2ccccc2)N1Cc1ccco1` (stereo not drawn), the figure is 2% (inactive); as for `O=S(=O)(NCc1cn2ccccc2n1)c1cc(F)ccc1F`, 2% (inactive). Turning to `Cn1cnnc1SCC(=O)Nc1ccccc1Sc1ccccc1`, the inhibition in test [1] was 7% (inactive).

One may read the inhibition as the change of the read-out against control, counted positive when it falls. Broadly, the IC50 is the concentration at which inhibition is half-maximal. One may read the viability as the share of living cells, or the viability signal relative to a control.
